We go through three molecules from ChEMBL document CHEMBL4145471, “New 1,5 and 2,5-disubstituted tetrazoles-dependent activity towards surface barrier of Candida albicans” (Eur J Med Chem, 2018).

The test system of series [1] is Candida albicans. In words: Antifungal activity against Candida albicans ATCC 90028 at 1 ug/ml after 48 hrs relative to control. It counts as functional. The essentials:
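Planktonic broth microdilution per M27-A3 in MOPS-buffered RPMI 1640 (pH 7.0), final inoculum 1.8×10^3 cells/mL, compounds 0.0313–16 µg/mL from 1600 µg/mL stocks in ethanol or DMSO. Incubated at 35°C without agitation; OD405 read at 18 and 48 h. % inhibition was derived from test, sterility (no inoculum) and solvent growth-control wells. Amphotericin B at 0.5 µg/mL served as the 100% control.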

A further series concerns Caco-2. The experiment in a line: Cytotoxicity against human Caco2 cells assessed as reduction in cell viability at 0.0313 ug/ml after 18 hrs by XTT assay ralative to control. The class given is cell-based. Conditions: caco-2, 18 h. Summed up: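 Caco-2 cells were exposed to compound at 256, 16 or 0.0313 µg/mL for 18 h, then given XTT reagent for 4–6 h. Absorbance was read at 475 nm with a 660 nm reference, and viability and toxicity were expressed as %. CC50 was taken as the concentration giving 50% viability loss. Means ± SD of three independent experiments, samples in duplicate.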
On the technique in general: Formazan colour is commonly taken as a measure of viable cells.

The subject of series [2] is Candida albicans. The experiment in a line: Synergistic antifungal activity against Candida albicans ATCC 90028 at 80 ug/ml after 48 hrs in presence of 80 ug/ml fluconazol by checkerboard assay relative to control. It counts as functional. Conditions: ATCC 90028, 48 h, read-out: GI. Summed up: (§1)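 Checkerboard in C. albicans ATCC 90028, inoculum prepared per CLSI M27-A3 in RPMI. Fluconazole serially diluted 80-1.25 µg/mL across the plate against the partner compound at 80-1.25 µg/mL final. Incubated 48 h at 35°C. Metabolic activity read by XTT reduction at 475 nm (660 nm reference), given as % of the untreated growth control.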

Series [3] deals with Candida albicans. In words: Synergistic antifungal activity against Candida albicans ATCC 90028 at 40 ug/ml after 48 hrs in presence of 10 ug/ml fluconazol by checkerboard assay relative to control. The class given is functional. Summed up:
as §1

The subject of series [4] is Candida albicans. In words: Synergistic antifungal activity against Candida albicans ATCC 90028 at 10 ug/ml after 48 hrs in presence of 40 ug/ml fluconazol by checkerboard assay relative to control. The class given is functional. The essentials:
(§2)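 Checkerboard per M27-A3 against ATCC 90028: fluconazole at 80–1.25 µg/mL horizontally and partner compound at 80–1.25 µg/mL vertically, 100 µL yeast inoculum per well, 35°C for 48 h. After 48 h, metabolic activity was measured by XTT reduction at 475 nm (660 nm reference) relative to untreated growth control. FIC index is the sum of the FICs; <1 was defined as synergism and >1 as antagonism.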

Series [5] relates to Candida albicans. In words: Synergistic antifungal activity against Candida albicans ATCC 90028 at 10 ug/ml after 48 hrs in presence of 1.25 ug/ml fluconazol by checkerboard assay relative to control. It counts as functional. Summed up:
as §2

Series [6] has as its system Candida albicans. The experiment in a line: Synergistic antifungal activity against Candida albicans ATCC 90028 at 5 ug/ml after 48 hrs in presence of 20 ug/ml fluconazol by checkerboard assay relative to control. It counts as functional. The essentials: as §1
The subject of series [7] is Candida albicans. In words: Synergistic antifungal activity against Candida albicans ATCC 90028 at 5 ug/ml after 48 hrs in presence of 5 ug/ml fluconazol by checkerboard assay relative to control. It counts as functional. Conditions: ATCC 90028, 48 h, read-out: GI. The essentials:
as §1

Series [8] relates to Candida albicans. The experiment in a line: Synergistic antifungal activity against Candida albicans ATCC 90028 at 2.5 ug/ml after 48 hrs in presence of 10 ug/ml fluconazol by checkerboard assay relative to control. It counts as functional. Summed up: (§3)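 Checkerboard microdilution (M27-A3) on C. albicans ATCC 90028 in RPMI 1640: fluconazole (80-1.25 µg/mL) crossed with tetrazole (80-1.25 µg/mL final), incubated at 35°C for 48 h. Growth by OD405 at 18 and 48 h, endpoint taken as 100% inhibition. FIC index = sum of the two agents' FICs; <1 synergism, >1 antagonism.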

The test system of series [9] is Candida albicans. In words: Synergistic antifungal activity against Candida albicans ATCC 90028 at 2.5 ug/ml after 48 hrs in presence of 5 ug/ml fluconazol by checkerboard assay relative to control. The class given is functional. Summed up:
as §3

For series [10], the system named is Candida albicans. The experiment in a line: Antifungal activity against Candida albicans ATCC 90028 assessed as inhibition of metabolic activity at 10 ug/ml after 48 hrs in presence of 20 ug/ml fluconazol by XTT assay relative to control. It counts as functional. Conditions: values are per cent of control. Summed up: (§4)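 Checkerboard against strain ATCC 90028, inoculum per M27-A3: fluconazole 80-1.25 µg/mL on one axis, tetrazole 80-1.25 µg/mL on the other. Plates at 35°C for 48 h, then XTT metabolic reduction read at 475 nm (660 nm reference). Activity is the drop in mean absorbance against untreated growth control. FICs and their summed FIC index are taken at 50% reduction in metabolic activity.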

Series [11] deals with Candida albicans. In words: Antifungal activity against Candida albicans ATCC 90028 assessed as inhibition of metabolic activity at 10 ug/ml after 48 hrs in presence of 5 ug/ml fluconazol by XTT assay relative to control. The class given is functional. Conditions: values are per cent of control. The essentials: as §4
Series [12] relates to Candida albicans. The experiment in a line: Antifungal activity against Candida albicans ATCC 90028 assessed as inhibition of metabolic activity at 5 ug/ml after 48 hrs in presence of 1.25 ug/ml fluconazol by XTT assay relative to control. It counts as functional. Conditions: values are per cent of control. Summed up:
as §4

The test system of series [13] is Candida albicans. The experiment in a line: Antifungal activity against Candida albicans ATCC 90028 assessed as inhibition of metabolic activity at 2.5 ug/ml after 48 hrs in presence of 2.5 ug/ml fluconazol by XTT assay relative to control. The class given is functional. Conditions: ATCC 90028, 48 h, values are per cent of control. Summed up: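 C. albicans ATCC 90028 in checkerboard: fluconazole serial dilutions (80-1.25 µg/mL) crossed with tetrazole (80-1.25 µg/mL final), M27-A3 inoculum in RPMI 1640, 35°C for 48 h. Metabolic activity measured by XTT reduction, read at 475 nm (660 nm reference). Activity expressed relative to untreated growth control absorbance.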

The subject of series [14] is Candida albicans. In words: Antifungal activity against Candida albicans ATCC 90028 assessed as inhibition of metabolic activity at 1.25 ug/ml after 48 hrs in presence of 5 ug/ml fluconazol by XTT assay relative to control. The class given is functional. To be noted: values are per cent of control. Summed up: as §4
Series [15] relates to Candida albicans. In words: Antifungal activity against Candida albicans ATCC 90028 after 48 hrs by M27-A3 microdilution method. The class given is functional. Conditions: ATCC 90028, 48 h. For orientation: In broth dilution the organism is exposed to a series of concentrations in liquid medium.
Series [16] concerns Candida albicans. The experiment in a line: Antifungal activity against Candida albicans ATCC 90028 assessed as metabolic activity at 40 ug/ml after 48 hrs in presence of 80 ug/ml fluconazol by XTT assay relative to control.
The subject of series [17] is Candida albicans. In words: Antifungal activity against Candida albicans ATCC 90028 assessed as metabolic activity at 10 ug/ml after 48 hrs in presence of 40 ug/ml fluconazol by XTT assay relative to control.
The test system of series [18] is Candida albicans. The experiment in a line: Antifungal activity against Candida albicans ATCC 90028 assessed as metabolic activity at 40 ug/ml after 48 hrs in presence of 1.25 ug/ml fluconazol by XTT assay relative to control.

Each structure is given as a SMILES string.

As to `CCOC(=O)CCn1nnc(-c2ccccc2)n1`, the Activity with Candida albicans [1] stood at 97.51%; in the series with Caco-2, 0%. For the same molecule, the inhibition of growth at 80 µg/mL in the series with Candida albicans [2] turned out to be 99.6%. The “growth inhibition (GI)” value in the series on Candida albicans [3] turned out to be 99.53%; in the series on Candida albicans [4], 99.34%; with Candida albicans [5], 99.72%; in the series with Candida albicans [6], 99.58%; in the series with Candida albicans [8], 99.49%; in the series with Candida albicans [9], 99.08%. In the series on Candida albicans [7], the inhibition of growth at 5 µg/mL amounted to 99.1%. Moreover, the residual activity with Candida albicans [10] is 70.81%; in the series with Candida albicans [11] it was 100%; with Candida albicans [12] it was 88.02%; in the series on Candida albicans [14], 100%. The residual activity at 2.5 µg/mL in the series with Candida albicans [13] was determined as 82.6%. In the series on Candida albicans [15], this molecule returned an MIC of over 16 µg/mL. The Metabolic activity in the series with Candida albicans [16] came to 55.99%; in the series on Candida albicans [17], 94.14%; in the series on Candida albicans [18], 66.6%.

Regarding `ClCCCn1nnnc1-c1ccccc1Cl`, the figures for the Activity in the series with Candida albicans [1] and in the series with Caco-2 were 98.22% and 0%, respectively. Moreover, in the series with Candida albicans [2], the inhibition of growth at 80 µg/mL stood at 99.8%. In addition, the “growth inhibition (GI)” value in the series with Candida albicans [3] was found to be 99.59%; with Candida albicans [4], 99.29%; with Candida albicans [5], 99.86%; with Candida albicans [6], 99.67%; in the series with Candida albicans [8], 99.75%; with Candida albicans [9], 98.94%. The inhibition of growth at 5 µg/mL in the series on Candida albicans [7] was 98.8%. The residual activity in the series on Candida albicans [10] is 87.4%; in the series on Candida albicans [11], 100%; in the series on Candida albicans [12], 79.99%; in the series with Candida albicans [14] it was 100%. For the same molecule, the residual activity at 2.5 µg/mL in the series with Candida albicans [13] turned out to be 75.8%. Further, the MIC against Candida albicans [15] was over 16 µg/mL. Moreover, the Metabolic activity in the series with Candida albicans [16] came out at 63.62%; in the series on Candida albicans [17], 100%; with Candida albicans [18], 13.59%.

With `Cc1ccc(-c2nnn(CCCN3CCOCC3)n2)cc1`, the Activity is recorded as 96.58% in the series with Candida albicans [1] and 18.76% with Caco-2. Moreover, the inhibition of growth at 80 µg/mL in the series on Candida albicans [2] came out at 99.5%. Besides, the “growth inhibition (GI)” value amounted to 99.69% with Candida albicans [3]; 98.78% in the series on Candida albicans [4]; 97.81% in the series on Candida albicans [5]; 99.16% in the series with Candida albicans [6]; 99.09% in the series on Candida albicans [8]; 98.33% in the series on Candida albicans [9]. In addition, the inhibition of growth at 5 µg/mL in the series on Candida albicans [7] was 98.7%. The residual activity in the series with Candida albicans [10] is listed as 93.01%; in the series on Candida albicans [11], 100%; with Candida albicans [12] it was 100%; in the series on Candida albicans [14], 100%. The residual activity at 2.5 µg/mL in the series on Candida albicans [13] turned out to be 100%. The molecule further displayed an MIC against Candida albicans [15] of over 16 µg/mL. The Metabolic activity is given as 66.33% in the series on Candida albicans [16], 100% in the series on Candida albicans [17] and 40.06% in the series with Candida albicans [18].

Usually residual activity stands for the share of the control activity or signal that is left under treatment. For orientation: MIC means the smallest concentration in the dilution series that meets the test's criterion for growth inhibition.
